Our source for the IC50, Activity and inhibition values is ChEMBL document CHEMBL1833937, “Structure-based design of pseudopeptidic inhibitors for SIRT1 and SIRT2” (J Med Chem, 2011).

The target in data set [1] is T1, NAD-dependent protein deacetylase sirtuin-2 (Homo sapiens, UniProt Q8IXJ6).
T1 sequence (Q8IXJ6 whole entry): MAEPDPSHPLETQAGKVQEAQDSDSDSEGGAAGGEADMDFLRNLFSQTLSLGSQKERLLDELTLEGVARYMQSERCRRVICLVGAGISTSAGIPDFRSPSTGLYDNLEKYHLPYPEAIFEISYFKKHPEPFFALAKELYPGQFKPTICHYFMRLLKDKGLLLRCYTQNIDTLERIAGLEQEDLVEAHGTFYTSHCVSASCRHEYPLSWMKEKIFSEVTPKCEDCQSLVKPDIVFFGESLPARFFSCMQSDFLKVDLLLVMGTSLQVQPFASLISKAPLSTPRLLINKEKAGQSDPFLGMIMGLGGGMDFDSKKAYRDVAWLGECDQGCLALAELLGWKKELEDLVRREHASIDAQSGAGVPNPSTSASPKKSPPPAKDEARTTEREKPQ
Put plainly: Inhibition of recombinant GST-tagged SIRT2 after 1 hr by Fluor de Lys-based fluorescence assay. An outline of the steps: (§1)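 Fluor de Lys deacetylation: GST-SIRT1 with KI177 substrate at 40 μM or GST-SIRT2 with KI179 substrate at 138 μM (70% of Km; Km 58 and 198 μM), 500 μM NAD+, assay buffer with 1 mg/mL BSA, DMSO 2.5 μL per 50 μL. Substrate, NAD+ and compound preincubated 5 min rt; enzyme starts reaction, 1 h 37 °C. Developer plus 2 mM nicotinamide, 45 min 37 °C; ex 355/em 460 nm. IC50 from 9-point dose-response (0.0001–2000 μM), at least three repeats.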

The target of data set [2] is T2, NAD-dependent protein deacetylase sirtuin-1 (Homo sapiens, UniProt Q96EB6).
T2 sequence (Q96EB6 whole entry): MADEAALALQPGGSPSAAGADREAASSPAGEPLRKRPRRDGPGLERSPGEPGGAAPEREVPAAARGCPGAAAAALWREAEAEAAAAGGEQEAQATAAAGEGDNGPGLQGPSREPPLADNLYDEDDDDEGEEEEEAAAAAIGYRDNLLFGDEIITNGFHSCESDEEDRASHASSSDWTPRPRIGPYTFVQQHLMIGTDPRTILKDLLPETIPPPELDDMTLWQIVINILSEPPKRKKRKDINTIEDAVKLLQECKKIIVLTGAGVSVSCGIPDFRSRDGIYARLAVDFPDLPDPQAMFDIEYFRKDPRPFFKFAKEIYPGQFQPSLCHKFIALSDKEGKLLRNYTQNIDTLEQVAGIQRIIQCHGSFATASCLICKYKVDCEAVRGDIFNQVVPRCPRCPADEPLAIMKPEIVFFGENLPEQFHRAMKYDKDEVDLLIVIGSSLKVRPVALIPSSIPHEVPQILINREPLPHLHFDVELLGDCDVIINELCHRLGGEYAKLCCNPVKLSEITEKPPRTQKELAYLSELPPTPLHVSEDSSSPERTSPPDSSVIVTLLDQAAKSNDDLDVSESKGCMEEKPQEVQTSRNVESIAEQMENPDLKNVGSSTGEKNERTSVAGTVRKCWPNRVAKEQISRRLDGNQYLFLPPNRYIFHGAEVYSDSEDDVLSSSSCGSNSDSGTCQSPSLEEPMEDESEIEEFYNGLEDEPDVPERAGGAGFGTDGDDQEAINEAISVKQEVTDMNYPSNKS
Briefly: Inhibition of recombinant GST-tagged SIRT1 after 1 hr by Fluor de Lys-based fluorescence assay. The method, boiled down:
as §1

Data set [3] relates to SH-SY5Y. Put plainly: Cytotoxicity against human SH-SY5Y cells at 10 uM by LDH assay. The format is functional, cell-based. An outline of the steps:
(§2)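 After plating at 10^5 cells/well and 24 h attachment, cells exposed 5 h to compound together with etoposide; cytotoxicity read as lactate dehydrogenase released into culture medium by a commercial LDH kit.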

Data set [4] concerns the target T3, NAD-dependent protein deacetylase sirtuin-1 (Homo sapiens) (UniProt Q96EB6).
T3 sequence (whole entry): T2 sequence (Q96EB6 whole entry)
Briefly: Inhibition of human SIRT1 in human astrocytes assessed as increase in p53 acetylation level at 10 uM after 5 hrs by Western blot analysis in presence of etoposide-induced DNA damage. The format is cell-based. The method, boiled down: (§3)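 Cells seeded at 10^5 per well and treated 24 h later with compound plus etoposide together for 5 h. Lysates (M-PER) cleared 16000g 20 min, equal protein on 4–12% SDS-PAGE, blotted to nitrocellulose, probed with rabbit monoclonal anti-acetyl-p53 (K382), actin as loading control, HRP secondary and chemiluminescence.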
In general terms: A western blot detects proteins with antibodies after separation by electrophoresis.

Data set [5] can be described thus: Cytotoxicity against human ARPE19 cells at 10 uM by LDH assay. The format is cell-based. The conditions noted are these: arpe-19, 10 µM. An outline of the steps:
as §2

For data set [6], the target named is Histone deacetylase (Homo sapiens) (UniProt Q13547+O15379+Q9UBN7+Q92769+Q9UQL6+Q8WUI4+Q9BY41+Q96DB2+P56524+Q9UKV0+Q969S8). Briefly: Inhibition of HDAC in human HeLa nuclear extract at 200 uM after 1 hr by Fluor de Lys-based fluorescence assay. It is filed as protein assay. An outline of the steps: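 HeLa nuclear extract as HDAC source, 50 μM acetylated Fluor de Lys HDAC substrate, compounds 200 μM in HDAC assay buffer; substrate addition starts reaction, 1 h at 37 °C. Developer plus […], 15 min at 25 °C; fluorescence ex 355/em 460 nm. Run twice; means and standard deviations.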

The target in data set [7] is T3, NAD-dependent protein deacetylase sirtuin-1 (Homo sapiens). Briefly: Inhibition of human SIRT1 in ARPE19 cells assessed as increase in p53 acetylation level at 10 uM after 5 hrs by Western blot analysis in presence of etoposide-induced DNA damage. The format is cell-based. The method, boiled down: as §3
A short description of data set [8]: Cytotoxicity against human astrocytes at 10 uM by LDH assay. The format is cell-based. Conditions: astrocyte. The method, boiled down: as §2
In data set [9] the target is T3, NAD-dependent protein deacetylase sirtuin-1 (Homo sapiens). Put plainly: Inhibition of human SIRT1 in SH-SY5Y cells assessed as increase in p53 acetylation level at 10 uM after 5 hrs by Western blot analysis in presence of etoposide-induced DNA damage. The format is cell-based. The method, boiled down: as §3
Data set [10] has as its system SH-SY5Y. Put plainly: Cytotoxicity against human SH-SY5Y cells at 100 uM by LDH assay. It is filed as functional, cell-based. An outline of the steps:
as §2

In data set [11] the target is T3, NAD-dependent protein deacetylase sirtuin-1 (Homo sapiens). Briefly: Inhibition of human SIRT1 in SH-SY5Y cells assessed as increase in p53 acetylation level at 100 uM after 5 hrs by Western blot analysis in presence of etoposide-induced DNA damage. The format is cell-based. An outline of the steps: as §3
Data set [12] shares this target. Briefly: Inhibition of recombinant GST-tagged SIRT1 at 200 uM after 1 hr by Fluor de Lys-based fluorescence assay. The method, boiled down:
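Single-point Fluor de Lys test at 200 μM: GST-SIRT1 (40 μM KI177 substrate) or GST-SIRT2 (138 μM KI179 substrate), 500 μM NAD+, BSA-supplemented buffer, 5 min rt preincubation, enzyme-started 1 h at 37 °C. Developer with 2 mM nicotinamide 45 min 37 °C; fluorescence ex 355/em 460 nm. Percent inhibition ± standard deviation.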

The source made the active and inactive calls. The calls are words filed in the database; no cut-off is given here. Where a SMILES comes first, the peptide text is derived from it. [ ]: non-standard residue; d: D form. Lys(Thioacetyl) = CC(=S)NCCCC[C@H](N)C(=O)O

For the compound `CC(=S)NCCCC[C@H](NC(=O)OCc1ccccc1)C(=O)NCC(=O)c1ccccc1`, the IC50 – broadly, the concentration that inhibits the measured activity by half – in data set [1] was 4.3 µM; in data set [2], 1.6 µM. Moreover, in the data set with SH-SY5Y [3], the result was inactive. Also, the outcome in data set [4], in data set [7] and in data set [9] was Active. Also, the Activity result in [5] and in [8] was “Non-toxic” throughout. Also, the inhibition (commonly the drop in the measured response relative to a control, in per cent) in data set [6] is 5.1%.

For `CC(=S)NCCCC[C@H](NC(=O)OCc1ccccc1)C(=O)Nc1ccccc1O`, the IC50 was determined as 7.4 µM in data set [1] and 5.1 µM in data set [2]. Further, the inhibition in data set [6] amounted to 1.9%.

In the case of `CC(=S)NCCCC[C@H](NC(=O)CCc1ccccc1)C(=O)N[C@@H](C)C(=O)O`, the 50% inhibitory concentration (IC50) in [1] is 56 µM; in [2], 0.99 µM. Also, in data set [6], the inhibition is 8.5%.

Regarding `CC(=S)NCCCC[C@H](NC(=O)[C@H](C)N)C(=O)N[C@@H](C)C(=O)O`, the IC50 in data set [1] worked out at 36 µM; in [2], 0.66 µM.

Regarding `CC(=S)NCCCC[C@H](NC(=O)[C@@H]1CCCN(C(=O)OC(C)(C)C)C1)C(=O)N[C@@H](C)C(=O)O`, the values for the IC50 in data set [1] and in [2] were 13 µM and 0.97 µM, respectively. For the same compound, the outcome with SH-SY5Y [10] and in the data set on SH-SY5Y [3] was inactive. This compound registered an inhibition in [6] of 23.7%. Besides, the result in [11] and in data set [9] was Active.

Take `CC(=S)NCCCC[C@H](NC(=O)OCc1ccccc1)C(=O)Nc1ccccc1`: the IC50 in data set [1] was 15 µM; in data set [2], 9.9 µM. The compound further yielded an inhibition in data set [6] of 2.5%.

Take `CC(=S)NCCCC[C@H](NC(=O)OCc1ccccc1)C(=O)NC1CCCCC1`: in data set [2], the IC50 turned out to be 23 µM. Further, the inhibition in [6] was found to be 75.4%.

In the case of `CC(=S)NCCCC[C@H](N)C(=O)N[C@@H](C)C(=O)O`, the inhibition in [12] was 46.9%.

With `CC(=S)NCCCC[C@H](NC(=O)OCc1ccccc1)C(=O)N[C@@H](C)C(=O)O`, the IC50 was 17 µM in data set [1] and 1.3 µM in data set [2]. Also, in the data set with SH-SY5Y [3], the outcome was inactive. In data set [6], this compound gave an inhibition of 3.9%. Also, the outcome in [9] was Active.

`CNC(=O)[C@H](C)NC(=O)[C@H](CCCCNC(C)=S)NC(=O)[C@H](C)NC(C)=O`: the IC50 in [1] turned out to be 2.9 µM; in data set [2], 0.4 µM.

In the case of `CSCC[C@H](NC(=O)[C@H](CC(C)C)NC(=O)[C@H](CCCCNC(C)=S)NC(=O)[C@H](CCCCN)NC(=O)[C@@H](N)Cc1cnc[nH]1)C(=O)O` (H-HK[Lys(Thioacetyl)]LM-OH), the half-inhibitory concentration (IC50) in data set [1] amounted to 6.3 µM; in [2] it was 0.31 µM.

As for `CC(=S)NCCCC[C@H](NC(=O)CCc1ccccc1F)C(=O)N[C@@H](C)C(=O)O`, the IC50 in [1] came out at 27 µM; in data set [2], 1.3 µM. Moreover, the inhibition in [6] was 16.3%.

Turning to `COC(=O)[C@H](C)NC(=O)[C@H](CCCCNC(C)=S)NC(=O)[C@H](C)NC(C)=O`, the concentration for half-maximal inhibition (IC50) in data set [1] amounted to 13 µM; in data set [2] it was 1 µM.

On to `COC(=O)[C@H](C)NC(=O)[C@H](CCCCNC(C)=S)NC(C)=O`, for which the concentration for half-maximal inhibition (IC50) in [1] amounted to 862 µM; in data set [2] it was 51 µM.

With `CC(=S)NCCCC[C@H](NC(=O)[C@H](N)Cc1ccccc1)C(=O)N[C@@H](C)C(=O)O`, in data set [2], the IC50 came out at 18 µM. Also, the inhibition in data set [6] is 7.6%.

On to `CC(=S)NCCCC[C@H](NC(=O)CCc1ccccc1O)C(=O)N[C@@H](C)C(=O)O`, for which the IC50 came to 53 µM in [1] and 1 µM in data set [2]. The inhibition in data set [6] turned out to be 5.6%.

For `CC(=S)NCCCC[C@H](NC(=O)[C@H](C)NC(=O)OC(C)(C)C)C(=O)N[C@@H](C)C(=O)O`, the concentration for half-maximal inhibition (IC50) in data set [1] worked out at 6.5 µM; in data set [2], 0.77 µM. In [6], the inhibition amounted to 10.1%.

On to `CC(=O)N1CCC[C@H]1C(=O)N[C@@H](CCCCNC(C)=S)C(=O)N[C@@H](C)C(=O)O`, for which the figures for the IC50 in data set [1] and in data set [2] were 31 µM and 0.37 µM, respectively.

Regarding `CC(=S)NCCCC[C@H](NC(=O)OCc1ccccc1)C(=O)Nc1ccccc1F`, the IC50 in data set [1] is 16 µM; in data set [2] it was 7.4 µM. Further, the inhibition in data set [6] worked out at 1.4%.
